Screens (PubChem BioAssay)
Rows were chosen to be rich in hits. Some 1.2% of all compounds tested hit in one or more screens of this group.
HKDC1 inh: inhibitors of human hexokinase HKDC1. 0.16% of 340,000 active. inhibition, % at 20 µM. Q2TB90. recombinant HKDC1, G6PDH/diaphorase resazurin coupled fluorescence;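 active = inhibition above about 35% when tested at 20 µM, limit read from the data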;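 also: plate controls were DMSO wells with enzyme for no effect and DMSO wells lacking enzyme for full effect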
Target sequence (Q2TB90 whole entry, looked up): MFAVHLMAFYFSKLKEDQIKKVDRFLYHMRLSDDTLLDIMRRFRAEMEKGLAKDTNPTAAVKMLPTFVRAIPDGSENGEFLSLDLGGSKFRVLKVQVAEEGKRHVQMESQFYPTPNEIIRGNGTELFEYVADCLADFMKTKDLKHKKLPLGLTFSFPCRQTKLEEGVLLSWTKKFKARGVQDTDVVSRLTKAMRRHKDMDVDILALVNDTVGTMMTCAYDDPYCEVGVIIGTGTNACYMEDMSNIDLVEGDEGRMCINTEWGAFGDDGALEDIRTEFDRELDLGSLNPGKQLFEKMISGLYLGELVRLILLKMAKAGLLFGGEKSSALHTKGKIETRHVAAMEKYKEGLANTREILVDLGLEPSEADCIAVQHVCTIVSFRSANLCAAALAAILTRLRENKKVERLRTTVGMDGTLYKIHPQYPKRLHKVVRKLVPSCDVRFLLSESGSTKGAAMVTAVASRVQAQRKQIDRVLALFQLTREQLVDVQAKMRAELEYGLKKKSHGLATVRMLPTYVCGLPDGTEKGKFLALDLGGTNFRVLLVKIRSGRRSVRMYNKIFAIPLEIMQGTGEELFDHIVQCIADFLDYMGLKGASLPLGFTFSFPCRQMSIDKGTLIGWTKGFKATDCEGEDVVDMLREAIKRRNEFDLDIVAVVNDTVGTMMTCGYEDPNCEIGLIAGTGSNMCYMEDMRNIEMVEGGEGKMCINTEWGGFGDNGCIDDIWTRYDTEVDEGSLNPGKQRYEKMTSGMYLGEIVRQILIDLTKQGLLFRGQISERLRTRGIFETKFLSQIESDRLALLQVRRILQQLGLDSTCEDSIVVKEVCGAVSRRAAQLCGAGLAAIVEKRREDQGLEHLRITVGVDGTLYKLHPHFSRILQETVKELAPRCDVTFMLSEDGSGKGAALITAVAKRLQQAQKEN
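Material: recombinant HKDC1 hexokinase; Amount: HKDC1 at 5 µg/mL; Medium: Tris pH 8.0 buffer with MgCl2, Tween-20, BSA, BME; Schedule: 90 min reaction incubation at room temperature, dark; Technique: coupled resazurin fluorescence, excitation 525 nm, emission 613 nm.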
G6PDH counter: inhibits Leuconostoc G6PDH, flagging false hits in G6PDH-based assays; Purified L. mesenteroides G6PDH, diaphorase/resazurin coupled fluorescence, 45 min; inhibition, % at 5 µM; 0.12% of 200,000 active; in the data active = inhibition above about 50%
Diaph inh CS: diaphorase inhibition or chemical oxidation counter-screen; diaphorase resazurin-to-resorufin fluorescence, NADH, 16 min; bacterial (C. kluyveri) enzyme, not human; inhibition, % at 20 µM; 0.69% of 190,000 active; AID 1217;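 active = primary screen inhibition at 20 µM above a set limit, cut at about 50% in these data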;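 also: plate controls were DMSO with full reaction for no effect and wells lacking NADH for full effect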
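material = Clostridium kluyveri diaphorase enzyme | amount = 0.14 U/mL diaphorase, enzyme working solution | schedule = incubation 16 min, room temperature | detection = fluorescence of resorufin formed from resazurin, Ex 544/Em 590 nm | benchmarks = positive control minus NADH, DMSO neutral control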
Diaphorase act: diaphorase activation or chemical reduction counter-screen | Diaphorase/resazurin coupled assay, resorufin fluorescence, 16 min; hits give high values; 1 = vehicle wells, 0 = NADH-free wells | activation factor at 20 µM | 0.005% of 190,000 active;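 active = diaphorase activity raised at least twofold by the compound at 20 µM; inactive = activation factor below 2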
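test system = bacterial diaphorase enzyme (C. kluyveri) | quantity = enzyme 0.07 U/mL final | reagent = NADH substrate 0.114 mM plus resazurin dye 0.1 mM, final | incubation = 16 min enzyme reaction, ambient temperature | buffer or medium = HEPES pH 7.4 buffer with MgCl2 and Tween 20 | signal = fluorescence of resorufin, 544 nm excitation, 590 nm emission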
PfG6PD inh: PfG6PD (Plasmodium falciparum) enzyme inhibition; PfGluPho enzyme, NADPH resazurin-diaphorase fluorescence; inhibition, % at 20 µM; 0.78% of 350,000 active; AID 504690;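 active = inhibition reaching at least a set limit at 20 µM in the primary screen, cut at about 59% in these data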;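 also: 0% = DMSO wells with substrate and 100% = DMSO wells lacking glucose-6-phosphate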
An asterisk follows results filed as active; . = no result shown.

SMILES	HKDC1 inh	G6PDH counter	Diaph inh CS	Diaphorase act	PfG6PD inh
Cc1nc2c(C(=O)NCCc3ccccc3Cl)c[nH]n2c(=O)c1Cl	16	0	65*	0.4	-9
CCOC(=O)Cc1csc(NC(=O)NC2(C(F)(F)F)Oc3cc(Cl)c(Cl)cc3O2)n1	2	51*	47	0.5	23
N#Cc1c(N2CCCC(O)C2)nc(N)c2c(N)nc3c(c12)CC(=O)N3C12CC3CC(CC(C3)C1)C2 (configuration not stated)	27	50	55*	0.4	-3
CC(=O)n1cc([C@H]2C=C(C(=O)N3CCN(Cc4ccccc4)CC3)O[C@@H](OCc3ccc(CO)cc3)C2)c2ccccc21	2	20	52*	0.5	18
NC(=O)c1sc2nc3c(c(-c4ccco4)c2c1N)CCC3	4	-4	81*	0.2	9
O=c1c2c([N+](=O)[O-])cc([N+](=O)[O-])cc2sn1-c1ccc(Br)cc1	7	-4	67*	0.3	121*
CCc1nnc(NC(=O)c2c(-c3ccccc3)noc2C)s1	-2	.	.	.	-12
CC(C)S(=O)(=O)C1=NSC2=NC(=O)/C(=C\c3ccc(-c4cccc(C(=O)O)c4)o3)C(=N)N21	18	13	74*	0.3	-22
O=C1c2cccc3c(N4CCCCC4)ccc(c23)C(=O)N1c1ccccn1	-2	4	52*	0.5	-5
CCn1c(O)c(N=N)c2ccccc21	-1	-1	12	0.9	12
CC(=O)Nc1ccc(S(=O)(=O)N2c3ccccc3NC(=O)CC2C)c(Cl)c1 (configuration not stated)	3	.	.	.	1
COc1ccccc1CN(C)C[C@@H]1OCc2cnnn2CCCC(=O)N([C@H](C)CO)C[C@H]1C	.	.	.	.	-2
c1coc(-c2nc3ccccc3nc2-c2ccco2)c1	17	21	80*	0.2	48
COc1cc2c(c3oc(-c4ccccc4)cc(=O)c13)C=CC(C)(C)O2	19	23	82*	0.2	33
[O-]/[N+](=C/c1ccc(F)cc1)c1ccc(Cl)cc1	-4	6	14	0.9	65*
O=C(COc1ccc(Cl)cc1Cl)NC(=S)Nc1ccccc1C(=O)O	.	8	53*	0.5	.
CC(C)N1C(=O)CC(Nc2cccc3cccc(N)c23)C1=O (configuration not stated)	1	2	52*	0.5	-2
COc1ccc(CCNc2cc(C)[nH]c(=O)c2)cc1OC	-2	.	.	.	6
Cc1ccc(NCc2ccc(O)c3ncccc23)cc1	-2	43	70*	0.3	18
CC(=O)c1ccc(Cc2ccc(C(C)=O)s2)s1	.	.	.	.	-18
CC1(C)Cc2c(C#N)c(N3CCCC3)nc(-c3ccco3)c2CO1	.	0	55*	0.5	.
COc1cccc(OC)c1-c1nn2c(-c3cc(-c4ccccc4)n[nH]3)nnc2s1	44*	0	15	0.8	32
COc1ccc(CNC(=O)c2c(C)oc3c2C(=O)c2ccccc2C3=O)cc1	12	62*	11	0.9	31
O=C(O)C1Nc2c(C(=O)N3CCOCC3)cccc2C2C=CCC12 (configuration not stated)	11	21	40	0.6	16
Cc1nn(-c2ccccc2)c(Cl)c1/C=N/Nc1nc2ccccc2[nH]1	0	-36	13	0.9	17
SMILES	HKDC1 inh	G6PDH counter	Diaph inh CS	Diaphorase act	PfG6PD inh
[O-]/[N+](=C/c1ccco1)c1ccccc1	-2	.	.	.	18
O=C(O)c1ccc(S(=O)(=O)c2ccc3c(c2)C(=O)N(c2ccc(O)cc2)C3=O)cc1	-10	.	.	.	-5
O=C(CNc1ccc2ccccc2c1)N/N=C/c1ccc([N+](=O)[O-])o1	11	18	22	0.8	24
Cc1ccc(COn2c(-c3ccc(Cl)cc3)nc3ccc([N+](=O)[O-])cc32)cc1	0	8	23	0.8	53
CCC(C)C(CO)NCCCn1cnc2c(OC)ncnc21 (configuration not stated)	.	.	.	.	-18
Cc1cccnc1NCc1ccc(O)c2ncccc12	-11	25	77*	0.2	5
COc1ccccc1/C=C/C=N/n1c(-c2ccncc2)n[nH]c1=S	11	5	65*	0.3	10
CCOC(=O)N1CCN(Cc2cc(Cl)c3cccnc3c2O)CC1	-6	41	61*	0.4	-2
CC(CCC(C)C(C)(C)C)[C@@H]1CC[C@H]2C3C[C@H](OS(O)(=S)=S)[C@H]4C[C@H](OS(O)(=S)=S)[C@@H](OS(O)(=S)=S)C[C@]4(C)[C@H]3CC[C@]12C (some centres not stated) (tested in a mixture with another compound)	81*	.	.	.	-54
O=C(NCCCn1ccnc1)c1sc2cc([N+](=O)[O-])ccc2c1Cl	.	.	.	.	8
CCNc1nc2c(c(=O)[nH]c(=O)n2C)n1CC(C)C	-7	7	13	0.9	-38
Cc1ccccc1Oc1ccc2c(c1)[C@@H]1C[C@H]3[C@@H](C(=O)N1CC2)[C@H](C)ON3C	1	.	.	.	-1
Nc1scc2c(C(=O)N/N=C/c3ccc(Cl)cc3)nn(-c3ccccc3)c(=O)c12	19	20	75*	0.2	56
Cc1[nH]c2ccccc2c1/C=N/NC(N)=S	-3	.	.	.	6
COc1cc(C)ccc1N(CCCN1C(=O)c2cccc3cccc(c23)C1=O)C(=O)c1cccs1	11	-23	72*	0.3	27
CCN(CC(=O)Nc1ccc(NC(C)=O)cc1)C(=O)c1ccc(N(C)S(=O)(=O)c2ccc(C)cc2)cc1	-2	.	.	.	13
CCOC(=O)C1CCN(Cc2ccc(O)c3ncccc23)CC1	-7	50*	73*	0.3	4
